Results published in ChEMBL document CHEMBL3745620, “Design and Synthesis of DiselenoBisBenzamides (DISeBAs) as Nucleocapsid Protein 7 (NCp7) Inhibitors with anti-HIV Activity” (J Med Chem, 2015).
Calls of active or inactive are those of the source. The rule behind the calls is not given here.

Experiments:
[1] = Cytotoxicity against human HUT78 cells assessed as reduction in cell viability after 5 days by MTT assay; format: cell-based
[2] = Selectivity index, ratio of CC50 for human MT4 cells to EC50 for HIV-2 ROD; format: toxicity, cell-based; conditions: read-out: Ratio CC50/EC50
Outline: (§1)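 Compounds added at start in serial 5-fold dilutions, triplicate wells, to mock- and virus-infected cells (100-300 CCID50 per well). After 5 days, viability by MTT reduction (OD540). Mean ± SD, at least two experiments.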

[3] = system: Human immunodeficiency virus 1; assay: Antiviral activity against HIV1 3B infected in human MT4 cells assessed as inhibition of viral replication by measuring p24 Ag production at 2 ug/ml measured at 31 hrs post infection by ELISA; format: functional, organism-based
Outline: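 MT-4 cells infected with HIV-1 IIIB at m.o.i. 0.5, 1 h adsorption, then seeded at 45,000 cells/well at 37°C. Compound added at times from 0 to 25 h post-infection. Read-out was p24 in supernatant by ELISA at 31 h post-infection.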

[4] = Selectivity index, ratio of CC50 for human MT4 cells to EC50 for HIV1 3B; format: toxicity, cell-based; conditions: read-out: Ratio CC50/EC50; outline: as §1
[5] = Selectivity index, ratio of CC50 for human HUT78 cells to EC50 for HIV1 3B; format: toxicity, cell-based; conditions: read-out: Ratio CC50/EC50
Outline: (§2)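 Chronically HIV-1 IIIB-infected HuT-78 cells washed four times in PBS to remove free virions and seeded at 2 × 10^5 cells/well with 7 serial 5-fold compound dilutions for 43 h at 37°C. Supernatant p24 measured by ELISA. Cytotoxicity was run in parallel by MTT plus microscopy. SI = CC50/EC50. Mean ± SD, ≥2 experiments.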

[6] = system: Human immunodeficiency virus 1; assay: Antiviral activity against HIV1 3B infected in human MT4 cells assessed as protection against virus-induced cytopathic effect after 5 days by MTT assay; format: functional, organism-based; conditions: Human immunodeficiency virus 1, 3B, MT4, 120 h
Outline: as §1, with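 “MT-4 cells in RPMI 1640 with 10% heat-inactivated FCS, resuspended at 6 x 10^5 cells/ml. Compounds” for “Compounds”, “(OD540). […]” for “(OD540).”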

[7] = system: Human immunodeficiency virus 2; assay: Antiviral activity against HIV2 ROD infected in human MT4 cells assessed as protection against virus-induced cytopathic effect after 5 days by MTT assay; format: functional, organism-based; conditions: Human immunodeficiency virus 2, ISOLATE ROD, MT4, 120 h
Outline: as §1, with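 “MT-4 cells in RPMI 1640 with 10% heat-inactivated FCS, resuspended at 6 x 10^5 cells/ml. Compounds” for “Compounds”, “(OD540). […]” for “(OD540).”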

[8] = Cytotoxicity against human MT4 cells assessed as cell viability after 5 days by MTT assay; format: cell-based; outline: as §1
[9] = system: HuT78; assay: Inhibition of NCp7 of HIV1 3B persistently infected in HUT78 cells assessed as accumulation of unprocessed Gag polyprotein after 43 hrs by Western blot analysis; format: cell-based; conditions: Human immunodeficiency virus 1
Outline: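 Washed HuT-78(IIIB) cells (2x10^5 in 1 ml) treated with compound for 43 h at 37°C. Virions pelleted from clarified supernatant (36,670 g, 2 h, 4°C), lysed, run on SDS-PAGE and transferred to PVDF. Blot probed with mouse anti-p24 (1:5000), then HRP anti-mouse (1:2500), with chemiluminescent detection.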

[10] = system: Human immunodeficiency virus 1; assay: Antiviral activity against HIV1 3B persistently infected in HUT78 cells assessed as reduction of p24 production after 43 hrs by ELISA; format: functional, organism-based; conditions: Human immunodeficiency virus 1, 3B, HuT78, 43 h; outline: as §2
[11] = system: Human immunodeficiency virus 1; assay: Antiviral activity against AZT-resistant HIV1 ADP/141 harboring reverse transcriptase D67N/K70R/T215F/K219Q mutant infected in human MT4 cells; format: functional, organism-based; conditions: Human immunodeficiency virus 1, ADP/141, MT4
Outline: (§3)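 MT-4 cells in RPMI 1640 with 10% heat-inactivated FCS were infected at the start of the experiment, with compound added across serial 5-fold dilutions in triplicate wells. Cells were seeded at 6 x 10^5 cells/ml. After 5 days, protection against virus-induced cytopathic effect was read by MTT reduction at OD540. […] Values are means ± SD of at least two experiments.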

[12] = system: Human immunodeficiency virus 1; assay: Antiviral activity against NRTI/NNRTI-resistant HIV1 L6 harboring reverse transcriptase V75I/F77L/K103N/F116Y/Q151M/M184V mutant infected in human MT4 cells; format: functional, organism-based; conditions: Human immunodeficiency virus 1, L6, MT4; outline: as §3
[13] = Antiviral activity against nevirapine-resistant SIV mac251 infected in human MT4 cells; format: functional, cell-based; conditions: Simian immunodeficiency virus; outline: as §3
[14] = system: Human immunodeficiency virus 1; assay: Antiviral activity against ritonavir-resistant HIV1 3B/RIT infected in human MT4 cells; format: functional, organism-based; conditions: Human immunodeficiency virus 1, 3B/RIT; outline: as §3
[15] = system: Human immunodeficiency virus 1; assay: Antiviral activity against ritonavir-resistant HIV1 B12 harboring […] L10I/I15V/I54V/L63P/V82A/I85V mutant infected in human MT4 cells; format: functional, organism-based; conditions: Human immunodeficiency virus 1, B12, MT4; outline: as §3
[16] = system: Human immunodeficiency virus 1; assay: Antiviral activity against NNRTI-resistant HIV1 RES056 harboring reverse transcriptase K103N/181C double mutant infected in human MT4 cells; format: functional, organism-based; conditions: Human immunodeficiency virus 1, RES056, MT4; outline: as §3

| SMILES | CC50 at 120 h [1] [µM] | selectivity ratio [2] | inhibition [3] | selectivity ratio [4] | selectivity ratio [5] | EC50 [6] [µM] | EC50 [7] [µM] | CC50 at 120 h [8] [µM] | inhibition [9] | EC50 [10] [µM] | EC50 [11] [µM] | EC50 [12] [µM] | EC50 [13] [µM] | EC50 [14] [µM] | EC50 [15] [µM] | EC50 [16] [µM] |
| --- | --- | --- | --- | --- | --- | --- | --- | --- | --- | --- | --- | --- | --- | --- | --- | --- |
| NS(=O)(=O)c1ccc(NC(=O)c2ccccc2[Se][Se]c2ccccc2C(=O)Nc2ccc(S(N)(=O)=O)cc2)cc1 | > 35 | 6 | Active | 6 | > 4 | 2.82 | 3.03 | 17.4 | Dose-dependent effect | 8.25 | – | – | – | – | – | – |
| CC(C)[C@H](NC(=O)c1ccccc1[Se][Se]c1ccccc1C(=O)N[C@H](C(=O)O)C(C)C)C(=O)O | – | 9 | Active | 10 | – | 13.9 | 14.3 | 136 | Dose-dependent effect | – | – | – | – | – | – | – |
| CCOC(=O)CC[C@H](NC(=O)c1ccccc1[Se][Se]c1ccccc1C(=O)N[C@@H](CCC(=O)OCC)C(=O)OCC)C(=O)OCC | – | ≤ 4 | Active | ≤ 4 | – | ≥ 0.67 | ≥ 0.72 | 2.8 | – | – | – | – | – | – | – | – |
| O=C(O)[C@@H]1CCCN1C(=O)c1ccccc1[Se][Se]c1ccccc1C(=O)N1CCC[C@H]1C(=O)O | – | < 1 | Active | < 1 | – | > 152 | > 152 | 152 | Dose-dependent effect | – | – | – | – | – | – | – |
| NS(=O)(=O)c1ccc(OC(=O)c2ccccc2[Se][Se]c2ccccc2C(=O)Oc2ccc(S(N)(=O)=O)cc2)cc1 | – | < 1 | Active | < 1 | – | > 18.6 | > 18.6 | 18.6 | Dose-dependent effect | – | – | – | – | – | – | – |
| C[C@H](NC(=O)c1ccccc1[Se][Se]c1ccccc1C(=O)N[C@@H](C)C(=O)O)C(=O)O | – | 26 | Active | 13 | – | 10.3 | 5.38 | 138 | Dose-dependent effect | – | – | – | – | – | – | – |
| O=C(O)CNC(=O)c1ccccc1SSc1ccccc1C(=O)NCC(=O)O | – | < 1 | Active | < 1 | – | > 58.1 | > 58.1 | 58.1 | – | – | – | – | – | – | – | – |
| COC(=O)C[C@H](NC(=O)c1ccccc1[Se][Se]c1ccccc1C(=O)N[C@@H](CC(=O)OC)C(=O)OC)C(=O)OC | – | ≤ 3 | Active | ≤ 3 | – | ≥ 3.17 | ≥ 2.75 | 9.74 | – | – | – | – | – | – | – | – |
| Cc1cn([C@H]2C[C@H](N=[N+]=[N-])[C@@H](CO)O2)c(=O)[nH]c1=O [ZIDOVUDINE] | – | > 935 | – | > 748 | – | 0.01 | 0.008 | > 7.48 | Dose-dependent effect | – | 0.03 | > 7.48 | – | – | – | – |
| COC(=O)[C@@H]1CCCN1C(=O)c1ccccc1[Se][Se]c1ccccc1C(=O)N1CCC[C@H]1C(=O)OC | – | 2 | Active | ≤ 2 | – | ≥ 4.32 | 4.56 | 10.1 | – | – | – | – | – | – | – | – |
| CC[C@H](C)[C@H](NC(=O)c1ccccc1[Se][Se]c1ccccc1C(=O)N[C@H](C(=O)OC)[C@@H](C)CC)C(=O)OC | – | ≤ 2 | Active | 4 | – | 0.84 | ≥ 1.25 | 2.99 | – | – | – | – | – | – | – | – |
| NS(=O)(=O)c1ccc(NC(=O)c2cccnc2[Se][Se]c2ncccc2C(=O)Nc2ccc(S(N)(=O)=O)cc2)cc1 | – | ≤ 6 | Active | 5 | – | 3.77 | ≥ 3.11 | 19.2 | Dose-dependent effect | – | – | – | – | – | – | – |
| NS(=O)(=O)c1ccc(NC(=O)c2ccccc2SSc2ccccc2C(=O)Nc2ccc(S(N)(=O)=O)cc2)cc1 | 18.4 | 30 | – | 6 | 6.9 | 3.04 | 0.56 | 10.5 | – | 2.66 | – | – | – | – | – | – |
| CC1CNC(=O)c2ccccc2SSc2ccccc2C(=O)N1 (stereo unspecified) | > 7.5 | – | – | – | > 54 | – | – | – | Dose-dependent effect | > 7.5 | – | – | – | – | – | – |
| COC(=O)[C@H](C)NC(=O)c1ccccc1[Se][Se]c1ccccc1C(=O)N[C@@H](C)C(=O)OC | – | 8 | Active | 5 | – | 3.17 | 1.94 | 15.8 | – | – | – | – | – | – | – | – |
| CCOC(=O)CNC(=O)c1ccccc1[Se][Se]c1ccccc1C(=O)NCC(=O)OCC | – | 9 | Active | 7 | – | 0.91 | 0.74 | 6.26 | – | – | – | – | – | – | – | – |
| CC(C)c1nc(CN(C)C(=O)N[C@H](C(=O)N[C@@H](Cc2ccccc2)C[C@H](O)[C@H](Cc2ccccc2)NC(=O)OCc2cncs2)C(C)C)cs1 [RITONAVIR] | – | – | Active | – | – | 0.09 | 0.14 | – | Dose-dependent effect | 29 | – | – | 0.14 | 2.77 | 1.28 | – |
| O=C(O)C[C@H](NC(=O)c1ccccc1[Se][Se]c1ccccc1C(=O)N[C@@H](CC(=O)O)C(=O)O)C(=O)O | – | < 1 | Active | < 1 | – | > 151 | > 151 | 151 | Dose-dependent effect | – | – | – | – | – | – | – |
| Cc1ccnc2c1NC(=O)c1cccnc1N2C1CC1 [NEVIRAPINE] | > 14 | – | – | > 60 | – | 0.28 | > 15 | > 15 | – | 0.26 | – | > 15 | > 15 | – | – | > 15 |
